Assay outcomes deposited in PubChem by several laboratories.
The list is not random: actives were taken first. Their share in the collection is about 2.3%.
PAFAH2 inh: PAFAH2 enzyme inhibitors, primary screen, biochemical, fluorescence polarization, human | Platelet-activating factor acetylhydrolase 2, cytoplasmic (Homo sapiens), Q99487 | recombinant PAFAH2, FP-rhodamine activity probe | inhibition, % at 3.39 µM | 340,000 compounds, 0.99% hits;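 active means inhibition above the mean over all tested compounds plus 3 SD, cut at about 30% in these data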;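 further: inhibitors block probe labeling of enzyme so polarization drops; 0% = enzyme with DMSO and 100% = wells lacking PAFAH2 protein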
TDP2 absorb: human TDP2 enzyme inhibitors, primary screen, biochemical, epi absorbance, recombinant enzyme; Tyrosyl-DNA phosphodiesterase 2 (Homo sapiens), O95551; T5PNP hydrolysis, p-nitrophenol absorbance 415 nm; inhibition, % at 12.8 µM; 370,000 compounds, 0.34% hits;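 active means inhibition above the mean of all tested compounds plus 3 SD, set per campaign, cut at about 25% in these data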;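 further: 0% = DMSO with enzyme and 100% = buffer with substrate but no TDP2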
Target sequence (O95551 whole entry, looked up): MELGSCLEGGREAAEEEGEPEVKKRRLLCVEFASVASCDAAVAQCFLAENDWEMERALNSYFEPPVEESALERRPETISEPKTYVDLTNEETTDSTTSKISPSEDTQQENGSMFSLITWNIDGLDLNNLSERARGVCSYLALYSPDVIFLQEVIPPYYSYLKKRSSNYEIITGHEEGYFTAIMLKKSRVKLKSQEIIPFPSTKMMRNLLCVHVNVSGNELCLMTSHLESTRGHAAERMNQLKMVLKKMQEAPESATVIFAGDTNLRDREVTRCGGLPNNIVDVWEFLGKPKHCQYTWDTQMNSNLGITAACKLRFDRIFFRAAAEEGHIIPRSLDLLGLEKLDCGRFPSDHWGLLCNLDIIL
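Read-out basis: percent inhibition. System: recombinant human TDP2. Buffer or medium: Mg2+-containing Tris-HCl buffer, pH 7.5. Repeats: single replicate. Timing: reaction 2 h, 37 °C. Benchmarks: high control without enzyme, low control DMSO plus TDP2. Probe or stimulus: 5 mM T5PNP. Doses: 12.8 µM only. Measured by: epi absorbance of p-nitrophenol freed from T5PNP by hydrolysis.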
Apaf1 inhib: inhibitors of human Apaf-1 apoptosome, primary screen, biochemical, DEVD-Rh110 fluorescence, uHTS. Apoptotic protease-activating factor 1 (Homo sapiens), O14727. reconstituted apoptosome caspase-3 activity. inhibition, % at 20 µM. 330,000 compounds, 0.71% hits; active means inhibition of at least 40% at 20 µM;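 further: plate controls were DMSO wells for no effect and DEVD-CHO caspase inhibitor wells for full effect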
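detection = Rh110 fluorescence intensity | test system = biochemical Apaf-1 apoptosome reconstitution | also added = cytochrome c and DEVD-Rh110 substrate | schedule = 30 min plus 50 min, RT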
PAFAH1B3 FP inh: PAFAH1B3 enzyme inhibitors, primary screen, biochemical, fluorescence polarization, human | Platelet-activating factor acetylhydrolase IB subunit alpha1 (Homo sapiens), Q15102 | recombinant PAFAH1B3, FP-rhodamine probe | inhibition, % at 3.39 µM | 340,000 compounds, 0.28% hits;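 active means inhibition above the screen-wide average of all tested compounds plus 3 SD, cut at about 25% in these data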;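 further: 0% = enzyme with DMSO only and 100% = wells lacking PAFAH1B3 protein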
PAFAH1B2 FP inh: PAFAH1B2 enzyme inhibitors, primary screen, biochemical, fluorescence polarization, human; recombinant PAFAH1B2, FP-rhodamine activity probe; inhibition, % at 3.39 µM; 340,000 compounds, 1.2% hits;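 active means inhibition above the mean of all tested compounds plus 3 SD, cut at about 24% in these data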;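 further: 0% = enzyme with DMSO and 100% = wells lacking PAFAH1B2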
Starred values were filed as active, the others as inactive; . = not tested or not shown.

SMILES	PAFAH2 inh	TDP2 absorb	Apaf1 inhib	PAFAH1B3 FP inh	PAFAH1B2 FP inh
O=C(CCn1cnc(-c2ccccc2)c1-c1ccccc1)N/N=C/c1ccc(O)cc1	-6	-10	5	-5	3
CCN1CCN(CCNC(=O)c2ccc3nc(-c4cccc(C)c4)c(-c4cccc(C)c4)nc3c2)CC1	6	0	47*	3	2
CC(=O)c1ccc(S(=O)(=O)NC2CCSc3ccccc32)cc1 (stereo not drawn)	3	-2	3	-4	4
O=C(O)CC(NS(=O)(=O)c1ccc(Br)cc1)c1ccco1 (stereo not drawn)	7	-3	-23	1	28*
CC(C)(C)c1cc[n+](C2=C([O-])c3ccccc3C(=O)/C2=N\S(=O)(=O)c2ccccc2)cc1	.	9	9	.	.
Cc1ccc(C(=O)O)cc1N1C(=O)c2cccc3c([N+](=O)[O-])ccc(c23)C1=O	36*	-4	10	41*	15
Cc1ccccc1OCCn1cc(C(=O)O)c2ccccc21	3	7	6	10	24*
COC(=O)[C@H](C(C)C)N1Cc2nnn(CC3CCCCC3)c2-c2cc(F)ccc2S1(=O)=O	.	2	.	.	.
O=C(NN1C(=O)/C(=C/c2cccnc2)SC1=S)C(c1ccccc1)c1ccccc1	6	0	5	4	27*
CN(C(=O)[C@@H](C1CC1)[C@@H](O)c1ccc2ccccc2c1)c1ccccc1	.	-4	.	.	.
O=C(c1ccccc1Cl)N1CCC(Oc2cccnc2)CC1	.	-1	.	.	.
CCCCCCSc1nnc2[nH]c(=O)cc(N)n12	2	-2	3	4	26*
CCN1CCc2c(sc(NC(=O)c3cc4ccccc4cc3OC)c2C(N)=O)C1	-5	-12	65*	-1	-6
COc1ccc(-n2c(COc3ccc(C)cc3)nnc2SCC(=O)c2ccc(-c3ccccc3)cc2)cc1	.	-9	.	.	.
O=C(CSc1ccc(Cl)cc1)NCc1ccncc1	-6	5	2	4	29*
Cc1ccc(C(=O)OCC(=O)Nc2sccc2C(N)=O)cc1NC(=O)c1ccco1	16	-2	-1	-1	-1
O=C1c2ccccc2C(=O)c2c(Nc3ccc(CCO)cc3)ccc(O)c21	11	4	28	12	-1
O=C(Cc1ccc(Br)cc1)Nc1ncc([N+](=O)[O-])s1	11	3	-9	12	35*
CC(C)(C)c1ccc(C(=O)Nc2sc3c(c2C(=O)O)CCC3)cc1	14	3	17	10	47*
COC(=O)[C@]12C[C@H](CC(=O)N3CCCC3)C(=O)N(Cc3cccc4ccccc34)C1=C[C@H](C(C)(C)C)O[C@@H]2C	.	4	.	.	.
O=C(NCCN1CCOCC1)c1cc2ccccc2[nH]1	2	-7	5	2	6
O=C(NCCc1ccc(Cl)cc1)c1ccc2c(=O)[nH]c3c(C(=O)NCC4CCCO4)sc(=S)n3c2c1 (stereo not drawn)	.	-2	.	.	.
COc1ccc(/C=N/NC(=O)c2cc3c(OC)ccc(OC)c3[nH]2)cc1O	5	-14	12	22	29*
COc1cccc(-n2c(CNc3ccc(F)cc3)nnc2SCC(N)=O)c1	2	7	-10	2	26*
CCC(=O)OCCCN1CCC2(CCCCC2)C1=O	.	1	.	.	.
SMILES	PAFAH2 inh	TDP2 absorb	Apaf1 inhib	PAFAH1B3 FP inh	PAFAH1B2 FP inh
COc1ccc(OC)c2[nH]c(C(=O)N/N=C/c3ccccc3O)cc12	30*	-11	11	42*	34*
C=CCNC(=O)c1onc(CSc2ccc(Cl)cc2)c1C(=O)NCC=C	-8	0	3	-5	25*
CCCc1ccc(-c2cc(C(=O)NN3CCOCC3)c3ccccc3n2)cc1	-3	3	0	5	2
COc1cc2[nH]c3c(N4CCN(c5ccc(Cl)cc5)CC4)ncnc3c2cc1OC	1	-6	0	38*	12
O=C(NCCc1ccccc1)c1ccc2c(=O)[nH]c3c(C(=O)NCC4CCCO4)sc(=S)n3c2c1 (stereo not drawn)	22	-8	14	30*	50*
NS(=O)(=O)c1ccc(N=Nc2c[nH]c(=O)c(O)c2)cc1	9	23	74*	15	10
